# Measurements published in paper PMC5615155 (Toxicology Reports, 2017).
# Entries after “also recorded” stand apart in the source; their conditions may differ.
# Tests used:
# [1] = test system: S. typhimurium strains TA98, TA100, TA1535, TA1537; assay: bacterial reverse mutation test; format: cell-based
# Summary of the method: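 GLP plate-incorporation Ames test per OECD 471 with S. typhimurium TA98, TA100, TA1535, TA1537 and E. coli WP2 uvrA, ± Aroclor 1254-induced male rat liver S9. An initial toxicity-mutation phase (1.5–5000 μg/plate) set the range for the confirmatory assay at 100, 333, 1000, 3333 and 5000 μg/plate. Negative and positive controls were included. Toxicity and precipitate were noted.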
# [2] = test system: 68 receptor binding assays for GPCRs, ion channels, nuclear receptors, transporters; assay: receptor lead profiling panel; conditions: 10 μM
# CYP1A2 = molecular target: T1, CYP1A2 (Homo sapiens, UniProt P05177); assay: CYP inhibition, spectrofluorimetric; format: biochemical; conditions: recombinant human CYP1A2 expressed in insect Sf9 cells
# T1 sequence (P05177 1-516): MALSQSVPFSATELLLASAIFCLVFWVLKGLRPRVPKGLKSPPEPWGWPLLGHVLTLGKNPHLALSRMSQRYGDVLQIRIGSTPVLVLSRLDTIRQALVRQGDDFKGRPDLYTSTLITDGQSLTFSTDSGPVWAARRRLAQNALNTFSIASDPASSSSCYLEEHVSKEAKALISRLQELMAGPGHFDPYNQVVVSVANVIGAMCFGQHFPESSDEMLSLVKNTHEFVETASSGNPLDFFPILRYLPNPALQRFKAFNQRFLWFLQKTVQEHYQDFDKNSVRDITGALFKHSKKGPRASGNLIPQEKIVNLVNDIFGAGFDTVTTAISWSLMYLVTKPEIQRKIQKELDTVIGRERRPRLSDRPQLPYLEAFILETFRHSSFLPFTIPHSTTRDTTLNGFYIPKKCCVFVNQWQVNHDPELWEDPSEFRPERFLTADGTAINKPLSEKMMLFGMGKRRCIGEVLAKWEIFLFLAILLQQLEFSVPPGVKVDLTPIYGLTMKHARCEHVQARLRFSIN
# Summary of the method: (§1)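 Inhibition was assayed with recombinant human CYP isoforms expressed in insect Sf9 cells. Turnover of spectrofluorimetric substrates was read by fluorescence. Test compound was tested at a single concentration of 10 μM.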
# [3] = test system: human peripheral blood lymphocytes (HPBL); assay: in vitro micronucleus test; format: cell-based
# Summary of the method: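 HPBL micronucleus test per OECD 487, GLP. Exposures: 4 h −S9, 4 h +S9 (Aroclor 1254-induced male rat liver), 24 h −S9. DMSO solvent; positive controls vinblastine (−S9) and cyclophosphamide (+S9). 4 h cultures were washed, then 20 h in cytochalasin B 6.0 μg/mL. Dose range from preliminary toxicity test (0.2–2000 μg/mL). Duplicate cultures: CBPI from ≥1000 cells; ≥2000 binucleated cells scored.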
# [4] = in vitro microsomal metabolism; format: in vitro ADME, Sprague-Dawley rat; conditions: 10 μM, 0.5 mg/mL, +NADPH, 120 min
# CYP2C9 = CYP2C9 (Homo sapiens, UniProt P11712); assay: CYP inhibition, spectrofluorimetric; format: biochemical; conditions: recombinant human CYP2C9 expressed in insect Sf9 cells
# Sequence of CYP2C9 (P11712 whole entry): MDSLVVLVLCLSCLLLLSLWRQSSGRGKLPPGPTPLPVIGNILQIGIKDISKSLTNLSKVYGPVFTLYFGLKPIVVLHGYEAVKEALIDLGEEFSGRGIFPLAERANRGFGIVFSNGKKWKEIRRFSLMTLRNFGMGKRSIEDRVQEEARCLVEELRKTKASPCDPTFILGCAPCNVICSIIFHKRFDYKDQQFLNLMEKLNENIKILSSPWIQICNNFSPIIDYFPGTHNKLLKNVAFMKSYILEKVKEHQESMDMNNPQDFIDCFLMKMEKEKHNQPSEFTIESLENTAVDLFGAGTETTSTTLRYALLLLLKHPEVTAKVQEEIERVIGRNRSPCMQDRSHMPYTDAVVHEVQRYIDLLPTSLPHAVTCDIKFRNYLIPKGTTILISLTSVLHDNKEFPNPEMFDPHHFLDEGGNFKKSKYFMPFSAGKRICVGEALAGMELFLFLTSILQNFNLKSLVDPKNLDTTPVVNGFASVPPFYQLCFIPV
# Summary of the method: as §1
# [5] = definitive developmental toxicity study; format: in vivo, Crl:CD(SD) rats
# Summary of the method: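 For the definitive developmental toxicity study, bred female Sprague-Dawley rats, 25/group, were given the sulfate salt of the test compound by oral gavage at 250, 500 or 1000 mg/kg bw/day, with a control group. Per litter, corpora lutea, implantation sites, pre- and post-implantation loss, live and dead fetuses, resorptions (early/late), fetal sex and fetal body weight were recorded.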
# [6] = dose range-finding developmental toxicity study; format: in vivo, Crl:CD(SD) rats
compound,measurement,setting,value
"Cc1cc(C(=O)NC(C)(C)COc2cccc3c2C(N)=NS(=O)(=O)N3)cc(C)n1 [S2218, N-(1-((4-amino-2,2-dioxido-1H-benzo[c][1,2,6]thiadiazin-5-yl)oxy)-2-methylpropan-2-yl)-2,6-dimethylisonicotinamide]","Reverse mutation (in vitro), result","[1]; 100–5000 μg/plate, plate incorporation, ±S9",not found to be mutagenic; also recorded: Negative
same,cytotoxicity (background lawn / revertant colonies),"[1]; all tester strains, ±S9, up to 5000 μg per plate",No cytotoxicity
same,concentration at which precipitate was observed,[1]; confirmatory mutagenicity assay,≥ 3333 μg per plate
same,concentration at which precipitate was observed,[1]; initial toxicity-mutation assay,5000 μg per plate
same,inhibition or stimulation in lead profiling receptor screen,[2],< 50%
same,inhibition at 10 μM,CYP1A2,≤ 7%
same,"Micronucleus formation (in vitro), result","[3]; 250–1000 μg/mL, 24 h exposure, −S9",negative for the induction of micronuclei
same,"Micronucleus formation (in vitro), result","[3]; 500–2000 μg/mL, 4 h exposure, ±S9",neither clastogenic nor aneugenic; also recorded: negative for the induction of micronuclei
same,cytotoxicity (55 ± 5% CBPI relative to vehicle control),"[3]; micronucleus assay, any dose, three treatment conditions",not observed
same,concentration with visible precipitate,[3]; non-activated 24 h exposure,≥ 1000 µg/mL
same,concentration with visible precipitate,[3]; non-activated and S9-activated 4 h exposure,2000 µg/mL
same,% MS (EIC) peak area of parent relative to time 0,[4],96.5 ± 0.4%
same,inhibition at 10 μM,CYP2C9,≤ 7%
Cc1cc(C(=O)NC(C)(C)COc2cccc3c2C(N)=NS(=O)(=O)N3)cc(C)n1.O=S(=O)(O)O [S8069],Corpora Lutea,"[5]; 250 mg/kg bw/d, Mean",15.1
same,Dead Fetuses,"[5]; 250 mg/kg bw/d, Mean",0.0
same,Fetal Wt.,"[5]; 250 mg/kg bw/d, Mean",5.9 g
same,"Fetuses, Sex F","[5]; 250 mg/kg bw/d, Mean",7.2
same,"Fetuses, Sex M","[5]; 250 mg/kg bw/d, Mean",6.6
same,Implant. Sites,"[5]; 250 mg/kg bw/d, Mean",14.8
same,Post-Implant. Loss,"[5]; 250 mg/kg bw/d, Mean",1.0
same,Pre-Implant. Loss,"[5]; 250 mg/kg bw/d, Mean",0.4
same,"Resorptions, Early","[5]; 250 mg/kg bw/d, Mean",1.0
same,"Resorptions, Late","[5]; 250 mg/kg bw/d, Mean",0.0
same,Viable Fetuses,"[5]; 250 mg/kg bw/d, Mean",13.8
same,Corpora Lutea,"[5]; 250 mg/kg bw/d, Total",363
same,Dead Fetuses,"[5]; 250 mg/kg bw/d, Total",0
same,"Fetuses, Sex F","[5]; 250 mg/kg bw/d, Total",173
same,"Fetuses, Sex M","[5]; 250 mg/kg bw/d, Total",158
same,Implant. Sites,"[5]; 250 mg/kg bw/d, Total",354
same,Post-Implant. Loss,"[5]; 250 mg/kg bw/d, Total",23
same,Pre-Implant. Loss,"[5]; 250 mg/kg bw/d, Total",9
same,"Resorptions, Early","[5]; 250 mg/kg bw/d, Total",23
same,"Resorptions, Late","[5]; 250 mg/kg bw/d, Total",0
same,Viable Fetuses,"[5]; 250 mg/kg bw/d, Total",331
same,Corpora Lutea,"[5]; 500 mg/kg bw/d, Mean",16.1
same,Dead Fetuses,"[5]; 500 mg/kg bw/d, Mean",0.0
same,Fetal Wt.,"[5]; 500 mg/kg bw/d, Mean",5.6 g
same,"Fetuses, Sex F","[5]; 500 mg/kg bw/d, Mean",8.2
same,"Fetuses, Sex M","[5]; 500 mg/kg bw/d, Mean",6.6
same,Implant. Sites,"[5]; 500 mg/kg bw/d, Mean",15.4
same,Post-Implant. Loss,"[5]; 500 mg/kg bw/d, Mean",0.7
same,Pre-Implant. Loss,"[5]; 500 mg/kg bw/d, Mean",0.7
same,"Resorptions, Early","[5]; 500 mg/kg bw/d, Mean",0.7
same,"Resorptions, Late","[5]; 500 mg/kg bw/d, Mean",0.0
same,Viable Fetuses,"[5]; 500 mg/kg bw/d, Mean",14.7
same,Corpora Lutea,"[5]; 500 mg/kg bw/d, Total",370
same,Dead Fetuses,"[5]; 500 mg/kg bw/d, Total",0
same,"Fetuses, Sex F","[5]; 500 mg/kg bw/d, Total",188
same,"Fetuses, Sex M","[5]; 500 mg/kg bw/d, Total",151
same,Implant. Sites,"[5]; 500 mg/kg bw/d, Total",355
same,Post-Implant. Loss,"[5]; 500 mg/kg bw/d, Total",16
same,Pre-Implant. Loss,"[5]; 500 mg/kg bw/d, Total",15
same,"Resorptions, Early","[5]; 500 mg/kg bw/d, Total",16
same,"Resorptions, Late","[5]; 500 mg/kg bw/d, Total",0
same,Viable Fetuses,"[5]; 500 mg/kg bw/d, Total",339
same,"malformations, fetuses (litters)",[5]; 500 mg/kg bw/day,4(4)
same,"skeletal malformations, fetuses (litters)",[5]; 500 mg/kg bw/day,3(3)
same,"visceral malformations, fetuses (litters)",[5]; 500 mg/kg bw/day,3(3)
same,Corpora Lutea,"[5]; 1000 mg/kg bw/d, Mean",15.1
same,Dead Fetuses,"[5]; 1000 mg/kg bw/d, Mean",0.0
same,Fetal Wt.,"[5]; 1000 mg/kg bw/d, Mean",5.6 g
same,"Fetuses, Sex F","[5]; 1000 mg/kg bw/d, Mean",7.0
same,"Fetuses, Sex M","[5]; 1000 mg/kg bw/d, Mean",7.3
same,Implant. Sites,"[5]; 1000 mg/kg bw/d, Mean",14.6
same,Post-Implant. Loss,"[5]; 1000 mg/kg bw/d, Mean",0.3
same,Pre-Implant. Loss,"[5]; 1000 mg/kg bw/d, Mean",0.6
same,"Resorptions, Early","[5]; 1000 mg/kg bw/d, Mean",0.3
same,"Resorptions, Late","[5]; 1000 mg/kg bw/d, Mean",0.0
same,Viable Fetuses,"[5]; 1000 mg/kg bw/d, Mean",14.3
same,Corpora Lutea,"[5]; 1000 mg/kg bw/d, Total",348
same,Dead Fetuses,"[5]; 1000 mg/kg bw/d, Total",0
same,"Fetuses, Sex F","[5]; 1000 mg/kg bw/d, Total",160
same,"Fetuses, Sex M","[5]; 1000 mg/kg bw/d, Total",168
same,Implant. Sites,"[5]; 1000 mg/kg bw/d, Total",335
same,Post-Implant. Loss,"[5]; 1000 mg/kg bw/d, Total",7
same,Pre-Implant. Loss,"[5]; 1000 mg/kg bw/d, Total",13
same,"Resorptions, Early","[5]; 1000 mg/kg bw/d, Total",7
same,"Resorptions, Late","[5]; 1000 mg/kg bw/d, Total",0
same,Viable Fetuses,"[5]; 1000 mg/kg bw/d, Total",328
same,"malformations, fetuses (litters)",[5]; 1000 mg/kg bw/day,1(1)
same,"visceral malformations, fetuses (litters)",[5]; 1000 mg/kg bw/day,1(1)
same,females with rales 1 h following dose,"[5]; 1000 mg/kg bw/day, GD 8–17",6
same,females with salivation at time of dose,"[5]; 1000 mg/kg bw/day, GD 12–16",4
same,mean maternal body weight loss,"[5]; 1000 mg/kg bw/day, Gestation Day 8–9",2 g
same,external malformations,[5]; test article-treated groups,no external malformations observed
same,external developmental malformations or variations in fetuses,[6]; 125–1000 mg/kg bw/day,No external developmental malformations or variations were observed
same,Findings,"[6]; 125–1000 mg/kg bw/day oral gavage, GD 6–20",No maternal toxicity or effect on intrauterine growth up to 1000 mg/kg bw/day
